# Screening results as filed in PubChem BioAssay.
# This excerpt belongs to a sample that is enriched for hits.
# PGC1a acetyl up: raises PGC1a acetylation signal in U2OS cells | AID 651723 | 350,000 tested, 0.21% active | activation, % at 15.6 µM | U2OS PGC1a acetylation AlphaScreen, overnight;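 active means every replicate reaching activation of at least 50%, whatever the mean replicate activation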;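 further: hits raise the AlphaScreen acetylation signal above neutral controls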
#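 System – flag-PGC1a/GCN5 U2OS cells · Quantity – 7000 U2OS cells per well · Signal – AlphaScreen proximity luminescence, anti-acetyl-lysine antibody · Schedule – overnight compound treatment, 37 °C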
# Active calls of the source: *.
SMILES,PGC1a acetyl up
Cc1cc(NS(=O)(=O)c2ccc(NC(=O)CCCOc3ccccc3)cc2)no1,52*
COc1ccc(C2CCc3cc4c(cc3C2=NOC(C)=O)OCO4)cc1OC (stereo unspecified),56*
C[C@H]1CN([C@@H](C)CO)C(=O)CCCn2nncc2CO[C@@H]1CN(C)C(=O)Nc1ccc2c(c1)OCO2,-49
Cc1cccc(-c2ccc(C3[C@@H]4CN(Cc5cccc(F)c5)C[C@H]3N4)cc2)c1 (stereo partly specified),59*
O=C(Nc1cccc(F)c1)N1C[C@@H]2N[C@H](C1)C2c1ccc(-c2ccc(F)cc2)cc1 (stereo partly specified),73*
CC(C)CC#Cc1ccc2c(c1)O[C@@H](CN(C)Cc1ccc3c(c1)OCO3)[C@H](C)CN([C@H](C)CO)S2(=O)=O,-53
Cc1cc(C)c(C(=O)/C=C/c2ccc(C(C)C)cc2)c(=O)[nH]1,-64
CCOC(=O)c1cn(-c2ccccc2)nc1-c1cccnc1,77*
Nc1nnc(SCC(=O)NC2CCCCC2)n1-c1ccccc1,62*
C[C@@H]1CN([C@H](C)CO)C(=O)c2cc(NC(=O)Nc3ccc(F)cc3)ccc2O[C@@H](C)CCCCO[C@@H]1CN(C)C(=O)NC1CCCCC1,-53
COC(=O)C1=NN(C(=O)c2ccccc2)C(O)(c2ccc([N+](=O)[O-])cc2)C1 (stereo unspecified),115*
O=C(NCc1ccco1)c1scc2c1OCCO2,-50
COc1ccccc1/C=C1\SC(=S)N(CCC(=O)NCCCn2ccnc2)C1=O,121*
CC(/C=N/N1CCN(Cc2ccccc2)CC1)=C\c1ccccc1,-44
Cn1nnnc1Sc1ncnc2scc(-c3ccc(C#N)cc3)c12,74*
Nc1ccccc1Oc1ncc(C(F)(F)F)cc1Cl,-46
CCOC(=O)Cn1cc(/C=C(/C#N)C(=O)NC(C)C)c2ccccc21,-49
C=C1C(=O)[C@]23C[C@H]1CCC2[C@@]1(C)C(C[C@@H]3O)[C@](C)(C(=O)OC)CC[C@@H]1OC(C)=O (stereo partly specified),-103
CC1CN(C2CCN(C(=O)c3cccc(Cl)c3)CC2)CC(C)O1 (stereo unspecified),-48
C[C@H](CO)N1C[C@H](C)[C@H](CN(C)S(C)(=O)=O)Oc2ncc(-c3cc4ccccc4o3)cc2C1=O,-47
Cc1ccc(C(=O)N2CCN(c3ncccn3)CC2)cc1,-80
CCOc1ccc2c(c1)C(C)=CC(C)(C)N2S(=O)(=O)c1ccc(NC(C)=O)cc1,106*
C/C(=N\N1CCN(c2ccccc2)CC1)c1ccccc1O,-40
CC(=O)N(Cc1ccc(F)cc1)C1=C(NCCc2ccccc2)C(=O)c2ccccc2C1=O,-84
N#CC(C#N)=c1ccc2c(c1)NC1(CCCCC1)N=2,162*
SMILES,PGC1a acetyl up
COc1cc(NC(=S)NN2CCOCC2)cc(OC)c1,-61
OC(c1cc(C(F)(F)F)nc2c(C(F)(F)F)cccc12)C1CCCCN1 (stereo unspecified),78*
CCN1C(C#N)=C(C#N)N=C(C)CC1(C)C,-109
Cc1ccc(Nc2nc(-c3c(C)nc4ccccn34)cs2)cc1,121*
Cc1ccccc1Cn1cnc2c(nnn2Cc2ccc(F)cc2)c1=O,-48
O=C(Nc1c(F)cccc1F)c1ccc(-n2cncn2)nc1,53*
COCC(=O)N1C[C@@H](C)[C@@H](OC)CN(C)C(=O)c2ccc(NC(=O)c3cnccn3)cc2OC[C@@H]1C,-61
CCn1c(C(C)NC(=O)c2ccccc2C)n[nH]c1=S (stereo unspecified),-50
Cn1nc([N+](=O)[O-])nc1S(C)(=O)=O,95*
CCCCn1c(=NC(=O)c2cccnc2)c(C(=O)OCC)cc2c(=O)n3ccccc3nc21,115*
C=CCn1c(C)cc(C(=O)Cn2ncc(Cl)c(Cl)c2=O)c1C,-41
CCOc1cc(/C=N/N=C(N)N)ccc1OCc1ccc(Cl)cc1,-56
CC(C)(C)C(=O)NC(C(N)=O)=C(Cl)Cl,65*
S=c1[nH]nc(-c2cc(-c3ccccc3)n[nH]2)n1/N=C/C(Br)=C/c1ccccc1,241*
COc1cccc(-c2nn(-c3ccccc3)cc2CN(C)C(C)c2ccncn2)c1 (stereo unspecified),-41
COc1cccc(N2C(=NC(=O)c3ccccc3)SC3CS(=O)(=O)CC32)c1 (stereo unspecified),-41
Cc1ccc(-c2csnn2)cc1,-51
Cc1ccc(/C(N)=N/OC(=O)c2ccco2)cc1,62*
COc1cc(-c2cnc3c(NC=O)cc(-c4ccc(C)cc4)cn23)cc(OC)c1OC,89*
COc1ccc(S(=O)(=O)N2CC[C@@H]3[C@H](CO)Nc4ccc(-c5ccccc5F)cc4[C@@H]32)cc1,51*
CO[C@H]1CN(C)C(=O)c2cc(NS(C)(=O)=O)ccc2OC[C@@H](C)N(C(=O)CC2CC2)C[C@H]1C,-46
CC1CCCN(S(=O)(=O)c2ccc3c(c2)n(C)c(=O)c(=O)n3C)C1 (stereo unspecified),-49
C[C@@H]1CN([C@H](C)CO)C(=O)c2cc(NS(=O)(=O)c3ccc(F)cc3)ccc2O[C@H]1CN(C)Cc1ccc(C(F)(F)F)cc1,-56
C[C@H](CO)N1C[C@H](C)[C@H](CN(C)C(=O)NC2CCCCC2)Oc2cc(C#Cc3cccc(F)c3)ccc2S1(=O)=O,-48
Cc1noc(C)c1NC(=O)N(C)C[C@H]1OCCCC[C@@H](C)Oc2ccc(NC(=O)Cc3ccccc3)cc2C(=O)N([C@@H](C)CO)C[C@@H]1C,-44
SMILES,PGC1a acetyl up
Cc1ccc(C(=O)c2cncc(Br)c2)cc1,-42
COC(=O)C(=Cc1ccc(OCc2ccc([N+](=O)[O-])cc2)c(OC)c1)C(=O)OC,-17
CCOC(=O)c1oc2ccc(S(=O)(=O)N3CCC(C)CC3)cc2c1C,-43
C=CCNc1nnc(SC2CC(=O)N(c3ccc(OC)cc3)C2=O)s1 (stereo unspecified),75*
OC[C@@H]1CN(Cc2ccccc2)C[C@H](n2cnc3c(NCc4ccco4)ncnc32)O1,-101
C=CCOc1ccccc1CNc1ccc2[nH]c(=O)[nH]c2c1,-44
O=C1CN(C(=O)COC(=O)/C=C/c2ccco2)c2ccccc2N1,-40
C/C(N)=C(/C#N)C(=O)COc1ncnc2ccc(Br)cc12,90*
O=c1c2c3c(sc2n2cnnc2n1Cc1ccccc1)CN(Cc1ccccc1)CC3,73*
O=C(Cc1ccccn1)NCC[C@H]1CC[C@@H](NC(=O)Nc2ccc(C(F)(F)F)cc2)[C@@H](CO)O1,-102
Nc1nc(F)nc2c1ncn2[C@@H]1O[C@H](CO)[C@@H](O)[C@H]1O,-83
CC1CCCCC1NC(=O)C1CCN(C(=O)NC2CCCCC2)CC1 (stereo unspecified),-51
CCCCN(C)Cc1c(C)[nH]c2ccccc2c1=O,-49
C[C@H]1CN([C@@H](C)CO)C(=O)c2cc(C#CC(C)(C)O)cnc2O[C@@H]1CN(C)C(=O)C1CCC1,-101
CC1=C(C(N)=O)C(c2ccccc2)n2nc(-c3ccncc3)nc2N1 (stereo unspecified),60*
O=S(=O)(Nc1cc(Sc2ncn[nH]2)c(O)c2ccccc12)c1ccccc1,-72
CC(=O)N1CCN(C(C)=O)C1c1ccccc1,-47
Cc1cnc2c(C(=O)O)cnn2c1,-52
O=C(c1cccc(Cl)c1)N1CCN(c2ccc(N3CCOCC3)nn2)CC1,-46
Cc1ccc(N2C(=O)c3ccccc3NC2C(C)Cc2ccc3c(c2)OCO3)cc1 (stereo unspecified),-40
COc1cc(CN2CCN(Cc3ccccc3C(F)(F)F)CC2)cc(OC)c1OC,-63
